Measured values from ChEMBL document CHEMBL3585301 (Bioorg Med Chem Lett, 2014).
Activity calls are given as the source filed them. The calls are words filed in the database; no cut-off is given here.

How the values were obtained:
Jurkat E6.1 = assay: Anticancer activity against human Jurkat E6-1 cells assessed as reduction in cell proliferation after 48 hrs by WST-1 assay; assay type: functional, cell-based; settings: Jurkat E6.1, 48 h
Procedure, shortened: (§1)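 Cells were exposed to compound for 48 h and proliferation was measured from dose-response curves. NCM460 was tested at doses up to 20 µM. U-2 OS was also read in the 2.5-5.0 µM range. IC50 was calculated from the curves. Data are mean of quadruplicates ± SD from three independent trials.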

Tubulin (Sus scrofa) [1] = target: T1, Tubulin (Sus scrofa) (UniProt P02554+P02550); assay: Inhibition of porcine brain tubulin polymerization at 3 uM measured for 1 hr by spectrofluorometer analysis
Procedure, shortened: (§2)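 This was an in vitro tubulin polymerization assay monitored kinetically for 1 h against a DMSO vehicle control. Polymerization was read fluorometrically from incorporation of a fluorescent reporter, in relative fluorescence units. Data are mean of duplicates ± SEM of three independent trials, compared with control.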

U2OS [2] = assay: Anticancer activity against human U2OS cells assessed as reduction in cell proliferation after 48 hrs by WST-1 assay; assay type: functional, cell-based; procedure, shortened: as §1
MV4-11 [3] = assay: Anticancer activity against human MV4-11 cells assessed as reduction in cell proliferation after 48 hrs by WST-1 assay; assay type: functional, cell-based; settings: MV4-11, 48 h; procedure, shortened: as §1
MV4-11 [4] = assay: Induction of apoptosis in human MV4-11 cells assessed as phosphatidylserine externalization at 0.0075 and 5 uM after 48 hrs by AnnexinV/propidium iodide staining based Tali-image based cytometry; assay type: functional, cell-based
Procedure, shortened: (§3)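 After 48 h treatment, phosphatidylserine externalization was detected with Annexin V–Alexa Fluor 488, and membrane-permeabilized (necrotic) cells were detected by propidium iodide uptake. Green and/or red populations were quantified by image-based cytometry. Signal above the control baseline was scored as apoptotic, necrotic, or both. Data are mean ± SD of three independent trials.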

[5] = Cytotoxicity against human NCM460 cells assessed as reduction in cell proliferation after 48 hrs by WST-1 assay; assay type: cell-based; settings: NCM460, 48 h; procedure, shortened: as §1
[6] = Induction of apoptosis in human NCM460 cells assessed as phosphatidylserine externalization 0.1 and 20 uM after 48 hrs by AnnexinV/propidium iodide staining based Tali-image based cytometry; assay type: cell-based; settings: ncm460, 48 h; procedure, shortened: as §3
U2OS [7] = assay: Anticancer activity against human U2OS cells assessed as reduction in cell proliferation at 2.5 to 5 uM after 48 hrs by WST-1 assay; assay type: functional; parameters: scale not given: the % may be the effect or the level left; procedure, shortened: as §1
[8] = Anticancer activity against human Saos2 cells assessed as reduction in cell proliferation after 48 hrs by WST-1 assay; assay type: functional, cell-based; settings: SAOS-2, 48 h; procedure, shortened: as §1
SAOS-2 = assay: Induction of apoptosis in human Saos2 cells assessed as phosphatidylserine externalization at 0.01 and 5 uM after 48 hrs by AnnexinV/propidium iodide staining based Tali-image based cytometry; assay type: functional, cell-based; procedure, shortened: as §3
Tubulin (Sus scrofa) [9] = target: T1, Tubulin (Sus scrofa); assay: Inhibition of porcine brain tubulin polymerization at 10 uM measured for 1 hr by spectrofluorometer analysis; procedure, shortened: as §2
U2OS [10] = assay: Anticancer activity against human U2OS cells assessed as reduction in cell proliferation at 10 uM after 48 hrs by WST-1 assay; assay type: functional, cell-based
Procedure, shortened: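 This was a blind single-concentration screen of a 600-compound library against U-2 OS osteosarcoma cells. Each compound was tested at 10 µM for 48 h, and reduced proliferation was flagged for follow-up.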

T1 sequence (P02550 whole entry, looked up): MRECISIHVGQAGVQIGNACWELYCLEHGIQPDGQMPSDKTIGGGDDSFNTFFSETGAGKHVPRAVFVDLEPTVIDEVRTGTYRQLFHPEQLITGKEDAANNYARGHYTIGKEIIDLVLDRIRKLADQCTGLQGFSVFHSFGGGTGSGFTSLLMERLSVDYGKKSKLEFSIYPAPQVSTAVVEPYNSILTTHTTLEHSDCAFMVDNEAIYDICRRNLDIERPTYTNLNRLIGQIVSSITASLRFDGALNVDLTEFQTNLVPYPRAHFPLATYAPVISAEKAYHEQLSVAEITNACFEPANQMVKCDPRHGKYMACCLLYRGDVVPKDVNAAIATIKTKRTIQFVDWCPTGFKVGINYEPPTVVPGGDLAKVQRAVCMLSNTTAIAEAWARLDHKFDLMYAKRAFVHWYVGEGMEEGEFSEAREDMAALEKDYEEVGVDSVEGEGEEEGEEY
T1 sequence (P02554 whole entry, looked up): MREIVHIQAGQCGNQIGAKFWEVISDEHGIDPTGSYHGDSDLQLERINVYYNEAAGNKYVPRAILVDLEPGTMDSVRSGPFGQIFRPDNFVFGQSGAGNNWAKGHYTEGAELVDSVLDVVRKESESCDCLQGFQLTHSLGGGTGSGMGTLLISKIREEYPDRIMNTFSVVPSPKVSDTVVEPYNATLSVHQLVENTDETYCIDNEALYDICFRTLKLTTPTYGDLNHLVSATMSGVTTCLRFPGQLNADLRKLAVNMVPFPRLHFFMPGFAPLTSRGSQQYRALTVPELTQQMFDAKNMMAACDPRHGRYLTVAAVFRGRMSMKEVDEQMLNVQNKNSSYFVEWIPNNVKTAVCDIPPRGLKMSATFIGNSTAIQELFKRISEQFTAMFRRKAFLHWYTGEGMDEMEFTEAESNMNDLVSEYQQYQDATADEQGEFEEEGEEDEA

COc1ccc(/C=C\c2cc(OC)c(OC)c(OC)c2)cc1O [COMBRETASTATIN A4]
IC50 (Jurkat E6.1): 6.08 nM | inhibition (Tubulin (Sus scrofa) [1]): Active | IC50 (U2OS [2]): 14.1 nM | IC50 (MV4-11 [3]): 6.27 nM | Activity (MV4-11 [4]): Active | IC50 [5]: > 20000 nM | Activity [6]: Non-toxic | Activity (U2OS [7]): 30% | IC50 [8]: 11.4 nM | Activity (SAOS-2): Active

COc1cc(-c2ccc(OC)c(OC)c2OC)ccc1O
IC50 (Jurkat E6.1): 486 nM | inhibition (Tubulin (Sus scrofa) [9]): Active | inhibition (Tubulin (Sus scrofa) [1]): Active | inhibition (U2OS [10]): Active | IC50 (U2OS [2]): > 20000 nM | IC50 (MV4-11 [3]): 1250 nM | Activity (MV4-11 [4]): Active | IC50 [5]: > 20000 nM | Activity [6]: Non-toxic | Activity (U2OS [7]): 60% | IC50 [8]: 1770 nM | Activity (SAOS-2): Active

COc1ccc(-c2ccc(OC)c(OC)c2OC)cc1O
IC50 (Jurkat E6.1): 965 nM | inhibition (Tubulin (Sus scrofa) [9]): Active | inhibition (Tubulin (Sus scrofa) [1]): inactive | inhibition (U2OS [10]): Active | IC50 (U2OS [2]): > 20000 nM | IC50 (MV4-11 [3]): 2760 nM | Activity (MV4-11 [4]): Active | IC50 [5]: > 20000 nM | Activity [6]: Non-toxic | Activity (U2OS [7]): 60% | IC50 [8]: 5430 nM | Activity (SAOS-2): Active
